Reference: ChEMBL document CHEMBL5352422, “Development of l-Dopa-containing diketopiperazines as blood-brain barrier shuttle” (Eur J Med Chem, 2022)
Activity calls are given as the source filed them. The rule behind the calls is not given here.

Molecular target: T1, Nuclear factor erythroid 2-related factor 2 (Rattus norvegicus) (UniProt O54968)
T1 sequence (whole entry): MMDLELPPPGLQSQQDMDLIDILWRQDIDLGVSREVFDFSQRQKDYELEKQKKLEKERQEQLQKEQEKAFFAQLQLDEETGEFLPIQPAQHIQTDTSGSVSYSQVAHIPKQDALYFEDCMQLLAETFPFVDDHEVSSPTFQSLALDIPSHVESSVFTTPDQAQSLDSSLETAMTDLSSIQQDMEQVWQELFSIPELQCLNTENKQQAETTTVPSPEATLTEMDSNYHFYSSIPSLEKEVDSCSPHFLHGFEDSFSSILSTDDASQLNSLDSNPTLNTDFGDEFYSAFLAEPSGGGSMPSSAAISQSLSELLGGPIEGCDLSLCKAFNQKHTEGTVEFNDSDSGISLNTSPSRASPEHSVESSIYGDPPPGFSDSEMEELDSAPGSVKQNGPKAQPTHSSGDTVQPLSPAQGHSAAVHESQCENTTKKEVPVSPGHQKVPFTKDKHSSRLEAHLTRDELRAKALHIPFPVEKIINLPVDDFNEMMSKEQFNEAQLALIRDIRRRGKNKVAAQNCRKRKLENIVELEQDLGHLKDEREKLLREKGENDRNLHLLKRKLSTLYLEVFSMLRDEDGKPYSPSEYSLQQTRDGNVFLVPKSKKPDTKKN
Experiment: Induction of MPP+ induced Nrf2 nuclear translocation in rat PC12 cells at 100 nM incubated for 24 hrs by Western blot analysis
Type: cell-based
Conditions: PC-12, filed as activator
How it was run: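 PC12 cells were incubated 24 h with MPP+ (25 μM) with or without compound (100 nM). Nuclear extracts (30 μg) were run on 10% SDS-PAGE and immunoblotted for Nrf2, with histone H3 as nuclear marker and ECL detection.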

Activity: Active
SMILES: C#CCSC[C@H]1NC(=O)[C@H](Cc2ccc(OC(C)=O)c(OC(C)=O)c2)NC1=O
